The results in this text go back to ChEMBL document CHEMBL3286099, “Synthesized quercetin derivatives stimulate melanogenesis in B16 melanoma cells by influencing the expression of melanin biosynthesis proteins MITF and p38 MAPK” (Bioorg Med Chem, 2014).

In data set [1] the test system is B16-F0. Put plainly: Intracellular melanogenesis-stimulating activity in mouse B16F0 cells at 25 uM after 72 hrs by spectrophotometry relative to control. Type of data set: functional. Put shortly: (§1)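 Cells were seeded at 5.0 × 10⁴ cells/well, adhered for 24 h, then treated with compound for 72 h. After a PBS wash, cells were lysed in 1 M NaOH at 100 °C for 30 min to solubilize melanin. Lysate absorbance at 405 nm served as the intracellular melanin index, expressed as % of DMSO control. Experiments were done twice.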

The subject of data set [2] is B16-F0. Put plainly: Intracellular melanogenesis-stimulating activity in mouse B16F0 cells at 12.5 uM after 72 hrs by spectrophotometry relative to control. Type of data set: functional. The method, boiled down: as §1
Data set [3] relates to B16-F0. Put plainly: Intracellular melanogenesis-stimulating activity in mouse B16F0 cells at 6.25 uM after 72 hrs by spectrophotometry relative to control. Type of data set: functional. Put shortly: as §1
Data set [4] deals with B16-F0. The data set can be described thus: Extracellular melanogenesis-stimulating activity in mouse B16F0 cells at 25 uM after 72 hrs by spectrophotometry relative to control. The class given is functional. Put shortly: (§2)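 B16-F0 cells in DMEM with 10% FBS were seeded at 5.0 × 10⁴ cells/well and adhered for 24 h. They were treated for 72 h at 200–10 µM or 50–6.25 µM, depending on compound series. Absorbance of the collected culture medium at 510 nm gave extracellular melanin, expressed as % of DMSO-treated control. Experiments were done twice.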

Data set [5] concerns B16-F0. The data set can be described thus: Extracellular melanogenesis-stimulating activity in mouse B16F0 cells at 12.5 uM after 72 hrs by spectrophotometry relative to control. Type of data set: functional. The method, boiled down:
as §2

Data set [6] relates to B16-F0. The data set can be described thus: Extracellular melanogenesis-stimulating activity in mouse B16F0 cells at 6.25 uM after 72 hrs by spectrophotometry relative to control. Type of data set: functional. Put shortly:
as §2

The nature of data set [7]: Cytotoxicity against mouse B16F0 cells assessed as cell viability at 25 uM after 72 hrs by MTT assay. The class given is cell-based. As to conditions: read-out: Activity. Put shortly: (§3)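 B16-F0 cells were seeded at 5.0 × 10⁴ cells/well and allowed to adhere for 24 h at 37 °C. They were exposed for 72 h to compound at 200–10 µM or 50–6.25 µM, depending on compound series. MTT (5 mg/mL stock in PBS) was added for 4 h at 37 °C in 5% CO₂, then dissolved in isopropanol/0.04 N HCl and read at 590 nm. Viability is % of DMSO control; experiments were done twice.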
(In general: Tetrazolium assays rely on reduction of a dye to a coloured formazan, in cell work by metabolically active cells.)

Data set [8] can be described thus: Cytotoxicity against mouse B16F0 cells assessed as cell viability at 12.5 uM after 72 hrs by MTT assay. The class given is cell-based. The following applies: read-out: Activity. The method, boiled down: as §3
Data set [9] is described as follows: Cytotoxicity against mouse B16F0 cells assessed as cell viability at 6.25 uM after 72 hrs by MTT assay. The class given is cell-based. As to conditions: read-out: Activity. The method, boiled down: as §3
For data set [10], the system named is B16-F0. The data set can be described thus: Induction of melanogenesis-stimulating activity in mouse B16F0 cells assessed as increase in tyrosinase protein expression after 72 hrs by Western blotting analysis. The class given is functional, cell-based. The method, boiled down:
(§4)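 B16 cells were treated for 72 h at 0–12.5 µM and lysed in RIPA with protease inhibitors (0 °C, 30 min). Lanes held 10 µg protein on 10% SDS–PAGE, transferred to PVDF and blocked with 2% BSA/TBST at 4 °C overnight. Primaries ran 2 h: MITF 1:1000, tyrosinase, TRP-1 and p-p38 1:200, TRP-2 and p38 1:100. HRP secondary was 1:5000 for 2 h, with ECL densitometry. GAPDH blotted; three independent experiments.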

Data set [11] concerns B16-F0. The data set can be described thus: Induction of melanogenesis-stimulating activity in mouse B16F0 cells assessed as increase in TRP-1 protein expression after 72 hrs by Western blotting analysis. The class given is functional, cell-based. Put shortly:
as §4
In general terms: In western blotting, separated proteins are transferred to a membrane and probed.

Data set [12] relates to B16-F0. The data set can be described thus: Induction of melanogenesis-stimulating activity in mouse B16F0 cells assessed as increase in TRP-2 protein expression after 72 hrs by Western blotting analysis. The class given is functional, cell-based. The method, boiled down:
as §4

Data set [13] relates to B16-F0. The data set can be described thus: Induction of melanogenesis-stimulating activity in mouse B16F0 cells assessed as increase in MITF protein expression after 72 hrs by Western blotting analysis. Type of data set: functional, cell-based. The method, boiled down:
as §4

Data set [14] deals with B16-F0. Put plainly: Induction of melanogenesis-stimulating activity in mouse B16F0 cells assessed as increase in p-p38 MAPK level after 72 hrs by Western blotting analysis. The class given is functional, cell-based. The method, boiled down:
as §4

Data set [15] concerns B16-F0. The data set can be described thus: Induction of melanogenesis-stimulating activity in mouse B16F0 cells assessed as increase in p38-MAPK protein expression after 72 hrs by Western blotting analysis. The class given is functional, cell-based. Put shortly: as §4
For data set [16], the system named is B16-F0. Put plainly: Intracellular melanogenesis-stimulating activity in mouse B16F0 cells at 500 uM after 72 hrs by spectrophotometry relative to control. The class given is functional.
The test system of data set [17] is B16-F0. Put plainly: Intracellular melanogenesis-stimulating activity in mouse B16F0 cells at 250 uM after 72 hrs by spectrophotometry relative to control. The class given is functional.
Data set [18] deals with B16-F0. Put plainly: Intracellular melanogenesis-stimulating activity in mouse B16F0 cells at 125 uM after 72 hrs by spectrophotometry relative to control. Type of data set: functional. Put shortly:
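After 72 h treatment of B16-F0 cells (5.0 × 10⁴ cells/well, 24 h adherence), cells were washed with PBS and lysed in 1 M NaOH at 100 °C for 30 min to solubilise melanin. Lysate absorbance was read at 405 nm as intracellular melanin, expressed as % of DMSO control; experiments repeated twice.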

The test system of data set [19] is B16-F0. Put plainly: Extracellular melanogenesis-stimulating activity in mouse B16F0 cells at 500 uM after 72 hrs by spectrophotometry relative to control. Type of data set: functional.
The test system of data set [20] is B16-F0. Put plainly: Extracellular melanogenesis-stimulating activity in mouse B16F0 cells at 250 uM after 72 hrs by spectrophotometry relative to control. The class given is functional.
Data set [21] relates to B16-F0. Put plainly: Extracellular melanogenesis-stimulating activity in mouse B16F0 cells at 125 uM after 72 hrs by spectrophotometry relative to control. Type of data set: functional. The method, boiled down: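 B16-F0 cells were seeded at 5.0 × 10⁴ cells/well, allowed to adhere for 24 h, then treated for 72 h. Culture medium was collected and its absorbance read at 510 nm as extracellular melanin. Results are % of DMSO-treated control; experiments repeated twice.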

Data set [22] can be described thus: Cytotoxicity against mouse B16F0 cells assessed as cell viability at 500 uM after 72 hrs by MTT assay. The class given is cell-based. The following applies: read-out: Activity.
Data set [23] can be described thus: Cytotoxicity against mouse B16F0 cells assessed as cell viability at 250 uM after 72 hrs by MTT assay. The class given is cell-based. As to conditions: read-out: Activity.
The nature of data set [24]: Cytotoxicity against mouse B16F0 cells assessed as cell viability at 125 uM after 72 hrs by MTT assay. Type of data set: cell-based. As to conditions: read-out: Activity. The method, boiled down:
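B16-F0 murine melanoma cells in DMEM with 10% FBS, penicillin and streptomycin, at 37 °C and 5% CO₂. Seeded at 5.0 × 10⁴ cells/well, adhered 24 h, then exposed 72 h. MTT (5 mg/mL stock in PBS) added for 4 h at 37 °C, formazan taken up in isopropanol with 0.04 N HCl, A590 read. Viability given as % of DMSO control; experiments repeated twice.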

Calls of active or inactive are those of the source. No cut-off for these calls is given here.

For `COc1cc(O)c2c(=O)c(OC)c(-c3ccc(OC)c(O)c3)oc2c1` [AYANIN], the Activity stood at 203.4% in the data set on B16-F0 [1]; 181.4% in the data set on B16-F0 [2]; 127.7% in the data set on B16-F0 [3]; 298.7% in the data set on B16-F0 [4]; 228% in the data set on B16-F0 [5]; 225.5% in the data set with B16-F0 [6]. Further, the Activity entry with B16-F0 [10], with B16-F0 [11], in the data set on B16-F0 [12], in the data set on B16-F0 [13] and with B16-F0 [14] was “Dose-dependent effect” throughout. Moreover, in data set [7], the viability at 72 h, 25 µM is 90.2%. The viability at 72 h, 12.5 µM in [8] is 102%. Moreover, the viability at 72 h, 6.25 µM in data set [9] was determined as 95.3%. For the same molecule, the outcome with B16-F0 [15] was inactive.

Turning to `Cn1c(=O)c2nc[nH]c2n(C)c1=O.O` [THEOPHYLLINE], the Activity in the data set with B16-F0 [16] worked out at 166.8%; in the data set with B16-F0 [17] it was 131.7%; in the data set with B16-F0 [18], 127.6%; with B16-F0 [19], 204%; in the data set on B16-F0 [20], 183.2%; in the data set on B16-F0 [21] it was 170.7%. For the same molecule, in [22], the viability at 72 h, 500 µM worked out at 91.4%. Also, in [23], the viability at 72 h, 250 µM was 94.4%. The viability at 72 h, 125 µM in [24] turned out to be 95.5%.
